These results are taken from the M2OR odorant receptor database.

Each structure is given as a SMILES string.
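Further: active if original authors judged signal statistically different from baseline.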

The target in this experiment is T1, OR10S1 (Homo sapiens) (UniProt Q8NGN2).
T1 sequence (whole entry): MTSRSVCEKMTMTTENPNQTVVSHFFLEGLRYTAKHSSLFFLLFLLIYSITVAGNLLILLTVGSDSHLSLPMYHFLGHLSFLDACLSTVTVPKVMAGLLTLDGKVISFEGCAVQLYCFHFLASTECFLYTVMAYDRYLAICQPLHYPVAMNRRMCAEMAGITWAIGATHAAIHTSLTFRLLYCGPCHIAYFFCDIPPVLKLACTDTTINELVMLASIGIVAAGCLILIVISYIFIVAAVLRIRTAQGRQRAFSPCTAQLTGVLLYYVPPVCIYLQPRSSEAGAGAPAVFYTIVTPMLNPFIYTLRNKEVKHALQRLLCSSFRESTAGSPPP
As to conditions: stereoisomer not certain. The essentials:
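Whether a receptor–molecule pair is responsive (active) rests on the original authors' judgment that its measured signal was statistically different from baseline. Pairs without that judgment are non-responsive (inactive). Sources used varied assay methods, commonly transient luciferase assays in mammalian cell lines.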
With `Cc1c([N+](=O)[O-])c(C)c([N+](=O)[O-])c(C(C)(C)C)c1[N+](=O)[O-]`, the “odorant receptor agonist call” value is “inactive”. As for `COc1ccc(C=O)cc1`, the “odorant receptor agonist call” value is “inactive”.

As to `C=CCOC(=O)Cc1ccccc1`, the “odorant receptor agonist call” value is “inactive”. As to `Cc1cccc(C)c1`, the “odorant receptor agonist call” value was “inactive”.
